The values below come from ChEMBL document CHEMBL3351411, “Identification and synthesis of quinolizidines with anti-influenza a virus activity” (ACS Med Chem Lett, 2014).

pEC50: −log10 of the molar value. The source made the active and inactive calls. The rule behind the calls is not given here.

The subject of series [1] is Influenza A virus. As to the kind of experiment: Antiviral activity against Influenza A virus (A/Puerto Rico/8/34(H1N1)) infected in MDCK cells assessed as inhibition of virus-induced cytocidal activity after 48 hrs by CellTiter-Glo assay. In kind it is functional, organism-based. Conditions: A/Puerto Rico/8/1934(H1N1). Put shortly: (§1)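 MDCK cells infected with PR8 (mouse-adapted A/Puerto Rico/8/1934) or VR1679 at MOI = 1 and treated with compound at various concentrations for 2 days. Percent protection from virus killing was calculated by a formula. EC50 is the concentration giving 50% protection from the cytocidal effect. Values are mean ± SD of three independent experiments.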

Series [2] is described as follows: Cytotoxicity against MDCK cells assessed as reduction in cell viability after 48 hrs by CellTiter-Glo assay. The format is cell-based, Canis lupus familiaris. Conditions: dog. In outline: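 Uninfected MDCK cells were exposed to compound. CC50 is the concentration that reduced cell viability by 50%.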
Background: Cellular ATP, detected with luciferase, serves as a proxy for viable cell number.

Series [3] in a line: Selectivity ratio of EC50 for Influenza A virus (A/Puerto Rico/8/34(H1N1)) infected in MDCK cells to EC50 for Influenza A virus H3N2 VR1679 infected in MDCK cells. The format is functional.
Series [4] relates to Influenza A virus H3N2. Description: Antiviral activity against Influenza A virus H3N2 VR1679 infected in MDCK cells assessed as inhibition of virus-induced cytocidal activity after 48 hrs by CellTiter-Glo assay. In kind it is functional, organism-based. In outline: as §1
In series [5] the test system is Influenza A virus H3N2. As to the kind of experiment: Antiviral activity against Influenza A virus H3N2 VR1679 infected in MDCK cells assessed as inhibition of viral nucleoprotein production at 10 uM after 6 hrs by immunostaining-based confocal microscopy. In kind it is functional, organism-based. In outline:
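VR1679 infected MDCK cells at MOI = 1 with compound at 10 μM for 6 h. Cells were immunostained with FITC-conjugated anti-NP antibodies and DAPI for nuclei, and viral NP was imaged by laser-scanning confocal microscopy. Infected cells without compound served as controls.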

For series [6], the system named is Influenza A virus H3N2. Description: Antiviral activity against Influenza A virus H3N2 VR1679 infected in MDCK cells assessed as inhibition of virus-induced cytocidal activity compound treated 4 hrs post infection by time of addition assay. The format is functional, organism-based. Put shortly: (§2)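 Time-of-addition assay: MDCK cells infected with VR1679 at MOI = 0.1, with compound added before infection or at various times post-infection. Percent protection of cells from virus killing was calculated by a formula. Data are the average of two independent experiments.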

Series [7] deals with Influenza A virus H3N2. As to the kind of experiment: Antiviral activity against Influenza A virus H3N2 VR1679 infected in MDCK cells assessed as inhibition of virus-induced cytocidal activity compound treated 6 hrs post infection by time of addition assay. In kind it is functional, organism-based. In outline:
as §2

For series [8], the system named is Influenza A virus H3N2. As to the kind of experiment: Antiviral activity against Influenza A virus H3N2 VR1679 infected in MDCK cells assessed as inhibition of virus-induced cytocidal activity compound treated 2 hrs post infection by time of addition assay. The format is functional, organism-based. Put shortly: as §2
Series [9] has as its system Influenza A virus H3N2. Description: Antiviral activity against Influenza A virus H3N2 VR1679 infected in MDCK cells assessed as inhibition of virus-induced cytocidal activity pretreated with compound before infection by time of addition assay. The format is functional, organism-based. Put shortly: as §2
For series [10], the system named is MDCK. Description: Binding affinity to recombinant Influenza A virus (A/Puerto Rico/8/1934(H1N1)) nucleoprotein in culture medium assessed as protection from Influenza A virus H3N2 VR1679-induced MDCK cytocidal activity after 2 days by CellTiter-Glo assay. The format is cell-based. In outline:
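MDCK cells infected with VR1679 at MOI = 1, treated with compound with or without recombinant A/Puerto Rico/8/1934 NP at 500 μg/mL in the culture medium. Percent protection from virus killing was read 2 days after infection. Values are mean ± SD of three independent experiments.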

A word on the pEC50: it is −log10 of the EC50, conventionally taken in molar units. One may read the CC50 as the concentration giving 50% cytotoxicity. As to `O=C(c1ccc(C(=O)N2CCCC3=C[C@H]4C[C@H](CN5CCCC[C@H]45)[C@@H]32)s1)N1CCCC2=C[C@H]3C[C@H](CN4CCCC[C@H]34)[C@@H]21`, the negative logarithm of the EC50 (pEC50) in series [1] was 5.62. In series [2], the CC50 at 48 h was over 80 µM.
The corresponding values for `O=C1CCC[C@@H]2[C@H]3CCCN4CCC[C@@H](CN12)[C@@H]34` [MATRINE] are under 4.10 and over 80 µM.
For `Cc1onc(-c2ccccc2)c1C(=O)N1CCN(c2ccc([N+](=O)[O-])cc2Cl)CC1` [NUCLEOZIN] the same measures were 6.15 and over 80 µM.
The corresponding values for `C1=C2CCCN(CC3CC3)[C@H]2[C@@H]2C[C@H]1[C@H]1CCCCN1C2` are 4.82 and over 80 µM.
As to `C1CCN2C[C@@H]3C[C@@H](CN4CCCC[C@H]34)[C@H]2C1`, the pEC50 in series [1] is 4.67. Also, the 50% cytotoxic concentration (CC50) at 48 h in [2] was over 80 µM.
The corresponding values for `CCN1CCCC2=C[C@H]3C[C@H](CN4CCCC[C@H]34)[C@@H]21` are 5.11 and over 80 µM.
For `CCOC(=O)C1=C[C@@H](OC(CC)CC)[C@H](NC(C)=O)[C@@H](N)C1` [OSELTAMIVIR], the pEC50 in [1] and in series [4] was under 4.10 each time. In series [2], the CC50 at 48 h was over 80 µM. In addition, in series [3], the “Ratio EC50” value was over 200. Moreover, the inhibition result in series [5] and in [7] was “inactive” throughout. Moreover, the inhibition entry in series [6], in series [8] and in series [9] was “Active” in each case. The outcome in series [10] was inactive.
With `O=C(NCCN1CCCC2=C[C@H]3C[C@H](CN4CCCC[C@H]34)[C@@H]21)c1ccccc1F`, the pEC50 in [1] is 5.26. The CC50 at 48 h in [2] was over 80 µM.
The corresponding values for `O=c1cccc2n1C[C@@H]1CNC[C@H]2C1` [CYTISINICLINE] are under 4.10 and over 80 µM.
As for `CN1CCCC2=C[C@H]3C[C@H](CN4CCCC[C@H]34)[C@@H]21`, the pEC50 in series [1] was 5.02. For the same molecule, the CC50 at 48 h in series [2] is over 80 µM.
The corresponding values for `C1=C2CCCN(CC3CCCCC3)[C@H]2[C@@H]2C[C@H]1[C@H]1CCCCN1C2` are 4.53 and over 80 µM.
As for `C1=C2CCCN[C@H]2[C@@H]2C[C@H]1[C@H]1CCCCN1C2`, the pEC50 in series [1] was 4.84. The CC50 at 48 h in [2] is over 80 µM.
The corresponding values for `C1=C2CCCN(CC3CCC3)[C@H]2[C@@H]2C[C@H]1[C@H]1CCCCN1C2` are 4.73 and over 80 µM.
Turning to `CN1CC2CC(C1)c1cccc(=O)n1C2` (configuration not stated), the negative-log EC50 (pEC50) in series [1] is under 4.10. Further, in series [2], the 50% cytotoxic concentration (CC50) at 48 h was over 80 µM.
As for `CN1CCC[C@H]2C[C@H]3C[C@H](CN4CCCC[C@H]34)[C@@H]21`, in series [1], the pEC50 was 5.09. Moreover, in [2], the 50% cytotoxic concentration (CC50) at 48 h is over 80 µM.
The corresponding values for `C1CN[C@@H]2C(C1)C[C@H]1C[C@@H]2CN2CCCC[C@H]12` (mixture of isomers) are 4.95 and over 80 µM.
Consider `CN1CCC[C@@H]2C[C@H]3C[C@H](CN4CCCC[C@H]34)[C@@H]21`, for which the negative-log EC50 (pEC50) in series [1] is 5.21. For the same molecule, the CC50 at 48 h in [2] was over 80 µM. Besides, the inhibition result in series [4], in [5], in [6], in [8] and in series [9] was “Active” in each case. Further, the inhibition entry in series [7] is “inactive”. For the same molecule, the outcome in series [10] was Active.
With `O=C1CCC[C@@H]2[C@H]3CCC[N+]4([O-])CCC[C@@H](CN12)[C@@H]34` (some centres not stated) [OXYMATRINE], the pEC50 in series [1] is under 4.10. For the same molecule, the cytotoxic concentration (CC50) at 48 h in series [2] was over 80 µM.
For `NC12CC3CC(CC(C3)C1)C2` [AMANTADINE] the same measures were under 4.10 and over 80 µM.
As for `C1CCN2C[C@@H]3C[C@@H](CN4CCCC[C@@H]34)[C@H]2C1` [SPARTEINE], the pEC50 in [1] was 4.71. Also, the CC50 at 48 h in series [2] is over 80 µM.
In the case of `CC(C)CN1CCCC2=C[C@H]3C[C@H](CN4CCCC[C@H]34)[C@@H]21`, in [1], the negative-log EC50 (pEC50) was 4.46. For the same molecule, the CC50 at 48 h in series [2] is over 80 µM.
